Lung fibro prol = blocks proliferation of human lung fibroblasts; 85,000 tested, 1.1% active; viability, % at 10 µM; LL 47 human lung fibroblast viability, ATP luminescence; hits give low values;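 active means viability at or below 50% in the single dose screen; inactive means viability above 50%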;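 further: compound exposure lasted 72 h before the ATP readout; 100% = median luminescence of untreated cell-only wells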
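Assay system: human lung fibroblast line LL 47, low passage. Input: 1,150 fibroblasts seeded per well. Times: overnight cell rest, 72 h compound treatment at 37 °C. Evaluation: % viability of median cell-only signal. Technique: luminescent ATP detection, CellTiter-Glo. Control set: cell-only wells, no compound.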
H69AR inhibit = growth inhibitors of human H69AR lung tumor cells. 85,000 tested, 6% active. viability, % at 10 µM. AID 598. H69AR lung tumor viability, ATP luminescence, 72 h; hits give low values;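 active means viability at or below 40%; inactive means viability above 40%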;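 further: multidrug resistant small cell line overexpressing MRP-1 efflux transporter; 100% = mean luminescence of untreated control wells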
HUVEC prolif 384 = human endothelial cell proliferation inhibition; HUVEC proliferation, CellTiter-Glo luminescence, 72 h; hits give low values; viability, % at 10 µM (by protocol); 86,000 tested, 1.1% active; AID 648;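 active means viability at or below 30%; inactive means viability above 30%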;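 further: 100% = median luminescence of DMSO-only cell control wells on each plate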
MT1-MMP txn act = MT1-MMP promoter transcription activation | 86,000 tested, 0.16% active | HT1080 MT1-MMP promoter luciferase reporter, luminescence, overnight; hits give high values | activation factor at 10 µM;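 active means activation factor of at least 2 for MT1-MMP transcription at 10 µM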
Jurkat tox 60K = cytotoxicity toward Jurkat cells | AID 463 | 56,000 tested, 1.2% active | inhibition, % at 4 µM | Jurkat E6.1 viability, ATP luminescence, 48 h;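 active means inhibition above the mean inhibition of all tested compounds plus 3 SD, cut at about 28% in these data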
PTK2B oligo ant = Pyk2 (human) oligomerization antagonism; Q14289; Q293 cells, Pyk2 FERM NanoBiT luminescence; hits give low values; z-score (the deposit names both 25 µM and 10 µM); 99,000 tested, 0.83% active; AID 1347419;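 active means Z-score of -3 or lower, scaled per plate to the spread of control and sample wells; inactive means z-score above -3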;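 further: negative z-score means lost luminescence so less FERM oligomerization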
Active calls of the source: *; nt = no result shown. Most compounds without a hit are left out; they make up all but 5.9% or so of the library.

SMILES | Lung fibro prol | H69AR inhibit | HUVEC prolif 384 | MT1-MMP txn act | Jurkat tox 60K | PTK2B oligo ant
CCOc1cccc(-c2nnc3sc(-c4ccc(C)cc4)nn23)c1 | 86 | 19* | 54 | 1.1 | nt | nt
CCOC(=O)c1nn(-c2cccc(Cl)c2)c(C)c1C(C)=O | nt | nt | nt | nt | nt | -0.2
COc1ccc(-c2cn3cc(C)ccc3n2)cc1OC | 98 | 39* | 87 | 0.6 | 3 | 0.56
CC[C@H]1OC(=O)C[C@@H](O)[C@H](C)[C@@H](O[C@@H]2O[C@H](C)C[C@H](N(C)C)[C@H]2O)[C@@H](CC=O)C[C@@H](C)C(=O)C=C[C@]2(C)O[C@H]2[C@@H]1C | 38* | 25* | 80 | 0.9 | nt | nt
O=C(CSc1c2c(nc3cc(Cl)ccc13)CCCC2)NCc1ccco1 | 76 | 2.2* | 76 | 1 | nt | 0.04
COC(=O)c1ccccc1NS(=O)(=O)c1ccc2c3c(cccc13)C(=O)N2 | 90 | 83 | 97 | 1.1 | 6 | -3.7*
CCOC(=O)C1=C(C)N(c2ccccc2)C(=O)NC1c1cccc([N+](=O)[O-])c1 (centres undefined) | nt | nt | nt | nt | nt | -1.2
Cc1ccc2[nH]c(=O)c(CN(CCCN(C)C)C(=O)Nc3ccc(Cl)cc3)cc2c1 | 64 | 3.0* | 62 | 1.2 | nt | 0.26
OC(CSc1c(Cl)cccc1Cl)CN1CCN(c2ccc(F)cc2)CC1 (centres undefined) | nt | nt | nt | nt | nt | -0.21
CCC1Oc2ccc(C)cc2N(CC(=O)N(Cc2cccnc2)Cc2cccc(F)c2)C1=O (centres undefined) | 90 | 43 | 87 | 1.2 | nt | -1.7
CCOc1cc(-c2cc(-c3ccccc3)nc(N)c2C#N)ccc1O | 82 | 23* | 53 | 1.3 | nt | -3.4*
O=S(=O)(NCCSCc1c(Cl)cccc1Cl)c1ccc2c(c1)OCCO2 | nt | nt | nt | nt | nt | -4.3*
COC(=O)[C@@]1(Cc2ccccc2)[C@H]2c3cc(C(=O)N(C)C)n(C[C@H](O)CO)c3C[C@H]2CN1C(=O)c1ccccc1 | nt | nt | nt | 1.1 | nt | nt
O=C(Nc1ccc(N2CCOCC2)cc1)c1ccc(Cl)nc1 | 107 | 89 | 101 | 1.3 | nt | 1
Cc1cc(NC(=O)CSc2nc3c(c(=O)n2-c2ccc(Cl)cc2)SCC3)no1 | 93 | 83 | 85 | 1.2 | nt | -0.18
O=C(N/N=C/c1ccc([N+](=O)[O-])s1)c1ccccc1Br | 63 | 16* | 62 | nt | nt | 0.35
CC(=O)c1ccc(-n2nncc2C)cc1 | 94 | 67 | 97 | 1.2 | nt | 0.78
CC1CCCN(S(=O)(=O)c2ccc(S(=O)(=O)N3CCCN(Cc4ccccc4)C3)cc2)C1 (centres undefined) | 85 | 31* | 41 | 1.3 | -4 | 0.89
COc1ccc(CCn2c(-c3ccco3)nc3ccccc3c2=O)cc1OC | 105 | 39* | 68 | 1 | 9 | 0.01
CCc1c(C)nc2ncnn2c1N1CCC(C(=O)Nc2ccccc2)CC1 | 93 | 57 | 95 | 1 | 11 | 0.25
Cc1nc(SCC#N)c2c3c(sc2n1)CCC3 | 95 | 95 | 102 | 1.2 | -3 | 0.37
Cc1ccc(-c2nnc3sc(-c4ccncc4)nn23)cc1 | 100 | 82 | 87 | 1 | -4 | 0.38
N#Cc1c(NCCCO)nc(-c2ccccc2)c2c1CCCC2 | 95 | 84 | 80 | 1.2 | nt | -1.4
CCC(=O)Oc1ccc(/C(CC)=C(\CC)c2ccc(OC(=O)CC)cc2)cc1 | 70 | 10* | 55 | 1.1 | nt | nt
CCc1nnc(NC(=O)CSc2nnc(-c3ccccc3O)n2CC)s1 | 91 | 88 | 108 | 1.1 | nt | -0.58
SMILES | Lung fibro prol | H69AR inhibit | HUVEC prolif 384 | MT1-MMP txn act | Jurkat tox 60K | PTK2B oligo ant
COc1ccc(C(=O)NCS(=O)(=O)c2ccc(C)cc2)cc1 | 98 | 94 | 93 | 1.1 | nt | 0.71
COc1cc(C2CC(=O)c3c([nH]c(C(=O)OCCOC(C)C)c3C)C2)cc(OC)c1OC (centres undefined) | nt | nt | nt | 1.1 | 43* | nt
Cn1c(=O)oc2cc(S(=O)(=O)Nc3ccc4c(c3)OCO4)ccc21 | 85 | 97 | 76 | 1.1 | 7 | -0.31
Cc1cccc2cc(CN(Cc3nnnn3Cc3ccco3)C3CCCC3)c3nnnn3c12 | 96 | 53 | 80 | 1.2 | -1 | -0.64
C=CCn1c(SCCOc2ccc(OC)cc2)nnc1C(C)NC(=O)Cc1ccc(OC)cc1 (centres undefined) | 98 | 79 | 95 | 1.1 | nt | -1.1
COc1cc(C(=O)N[C@H](C(=O)NC(C)C23CC4CC(CC(C4)C2)C3)C(C)C)cc(OC)c1OC (some centres undefined) | 48* | 42 | 44 | 1 | nt | -0.09
CC1=C(C(=O)Nc2ccccc2)C(c2cccc([N+](=O)[O-])c2)Nc2nc3ccccc3n21 (centres undefined) | 96 | 35* | 91 | 1.2 | nt | -1
Cn1cc(C(=O)c2ccc(Cl)cc2Cl)cc1C(=O)N/N=C(\N)COc1cccc(C(F)(F)F)c1 | 77 | 27* | 69 | nt | nt | 0.95

Source: PubChem (several laboratories)
